Measurements of several laboratories.
Compare with care: the assays were run in different laboratories.
Target: Serine/threonine-protein kinase 38 (STK38, Homo sapiens, UniProt Q15208)

| Structure (SMILES) | assay | test system | setting | measurement | result |
| --- | --- | --- | --- | --- | --- |
| CCN1CCN(Cc2ccc(NC(=O)c3ccc(C)c(Oc4ccnc5[nH]ccc45)c3)cc2C(F)(F)F)CC1 | target engagement in cells, inhibitor, chemoproteomics | A-375 | 50 nM | inhibition | -11.4% |
| CN1CCC2(CC1)NC(=O)c1c(c3ccc(Cl)c(Cl)c3n1C)C2C#N (racemic) | thermal stability, DSF |  | 10 µM | ΔTm | 0 °C |
| CCCOc1ccc([C@@H]2[C@@H](C(=O)O)[C@H](c3ccc4c(c3)OCO4)CN2CC(=O)Nc2c(CC)cccc2CC)cc1 | cell-free assay, competition with immobilised ligand |  | 1 µM | remaining binding | 83% |
| Nc1ncnc2occ(-c3ccc(NC(=O)Nc4cc(C(F)(F)F)ccc4F)cc3)c12 | cell-free assay, inhibitor |  | 20 µM | remaining signal | 31% |
| CCC(=N\O)/C(C)=C/c1ccc(F)cc1 | cell-free assay, competition with immobilised ligand |  | 1 µM | remaining binding | 94% |
| COc1cc2c(N3CCN(C(=O)Nc4ccc(OC(C)C)cc4)CC3)ncnc2cc1OCCCN1CCCCC1 | cell-free assay |  | 0.5 µM | remaining signal | 99.1% |
| Cn1c2c(Cl)c(Cl)ccc2c2cc[nH]c(=O)c21 | thermal stability, DSF |  | 10 µM | ΔTm | 0 °C |
| C[C@H](c1ccnc(Nc2nc3ccc(-c4cc(N(C)C)ncn4)cc3[nH]2)c1)N1CCN(C(=O)CC(F)(F)F)CC1 | cell-free assay, competition with immobilised ligand |  | 0.1 µM | remaining binding | 100% |
| Cc1sc(C(=O)NC2COC2)cc1-n1cc(NC(=O)Nc2c(F)cccc2Cl)cn1 | enzyme activity, inhibitor |  | 10 µM | remaining activity | 91.5% |
| Cn1c2c(c3ccc(Cl)c(Cl)c31)C(C#N)C1(CCOCC1)NC2=O (stereo not shown) | thermal stability, DSF |  | 10 µM | ΔTm | 0 °C |
| CCN1CCN(Cc2ccc(NC(=O)c3ccc(C)c(/C=C/c4cnc5[nH]ccc5c4OC)c3)cc2C(F)(F)F)CC1 | target engagement in cells, inhibitor, chemoproteomics | A-375 | 0.5 µM | inhibition | -0.843% |
| Cc1c(NC(=O)c2cc(C(N)=O)nc3cc(F)ccc23)c(C(F)(F)F)nn1Cc1ccc(C#N)cc1 | cell-free assay, competition with immobilised ligand |  | 1 µM | remaining binding | 94% |
| CCC1(CC)NC(=O)c2c(c3ccc(Cl)c(Cl)c3n2C)C1C#N (stereo not shown) | thermal stability, DSF |  | 10 µM | ΔTm | 1.1 °C |
| O=C(Nc1cnn(-c2csc(C(=O)NC3COC3)c2)c1)Nc1c(F)cccc1Cl | enzyme activity, inhibitor |  | 5 µM | remaining activity | 95.5% |
| CC1(C)NC(=O)c2[nH]c3c(Cl)c(Cl)ccc3c2C1C#N (stereo not shown) | thermal stability, DSF |  | 10 µM | ΔTm | -0.1 °C |
| Cc1cc(NC(=O)c2cccc(S(F)(F)(F)(F)F)c2)cc(-n2ccn3nc(-c4cccnc4)cc23)c1 | cell-free assay, competition with immobilised ligand |  | 1 µM | remaining binding | 92.3% |
| C[S+]([O-])c1ccc(-c2nc(-c3ccncc3)c(-c3ccc(F)cc3)[nH]2)cc1 (stereo not shown) | cell-free assay |  | 0.5 µM | remaining signal | 105% |
| c1ccc(N2CCN(Cc3nc4ccccc4[nH]3)CC2)nc1 | binding, competition with immobilised ligand |  | 1 µM | remaining binding | 89% |
| c1nc2c(Nc3ccc4c(c3)OCCO4)nc(Nc3ccc4c(c3)OCCO4)nc2[nH]1 | enzyme activity, inhibitor |  | 10 µM | activity vs control | 73% |
